In ChEMBL document CHEMBL1148911, “Ardisinones A-E, novel diarylundecanones from Ardisia arborescens” (J Nat Prod, 2004):
The source made the active and inactive calls.

Legend:
Format in all cases: functional, organism-based
Bacillus subtilis = experiment: Antibacterial activity against Bacillus subtilis after 24 hrs by disk diffusion assay
Procedure, shortened: (§1)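 Agar disk diffusion. Each organism was grown on agar medium, and plates were inoculated by spreading a spore or cell suspension evenly over the agar surface to give confluent growth. Compound-loaded disks were applied, and the zone of inhibition around each disk was measured at 24 and 48 h.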

[1] = system: Mycolicibacterium smegmatis; experiment: Antibacterial activity against Mycobacterium smegmatis after 24 hrs by disk diffusion assay; procedure, shortened: as §1
Escherichia coli = experiment: Antibacterial activity against Escherichia coli after 24 hrs by disk diffusion assay; procedure, shortened: as §1
Aspergillus niger = experiment: Antibacterial activity against Aspergillus niger after 48 hrs by disk diffusion assay; procedure, shortened: as §1
Staphylococcus aureus = experiment: Antibacterial activity against Staphylococcus aureus after 24 hrs by disk diffusion assay; procedure, shortened: as §1
Candida albicans = experiment: Antibacterial activity against Candida albicans after 48 hrs by disk diffusion assay; procedure, shortened: as §1

Measured: Activity

COc1cc(O)c(C(=O)CCCCCCCCCCc2c(O)cccc2OC(C)=O)c(O)c1
inactive: all assays above

COc1cc(O)c(C(=O)CCCCCCCCCCc2c(O)cccc2O)c(O)c1
inactive: all assays above
